# Data taken from ChEMBL document CHEMBL1148178, “Dicranin, an antimicrobial and 15-lipoxygenase inhibitor from the moss Dicranum scoparium” (1993).
# Calls of active or inactive are those of the source. No cut-off for these calls is given here.
# How the values were obtained:
# Bacillus subtilis [1] = test: Antibacterial activity against Bacillus subtilis NCIB 3610 at 50 ug/disk after 24 hrs by disk diffusion assay; format: functional; conditions: read-out: Diameter of inhibition zone
# Procedure, shortened: (§1)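 Sterile 6 mm filter-paper disc bearing sample set in the centre of a Petri dish of 15 ml plate count agar. Overlaid with 3 ml soft nutrient agar (nutrient broth + 0.7% agar) seeded with 1% of a 16–18 h culture of the test strain. Read-out is the diameter of the growth-free zone around the disc.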
# Bacillus cereus [2] = test: Antibacterial activity against Bacillus cereus NCIB 3329 at 125 ug/disk after 24 hrs by disk diffusion assay; format: functional; conditions: read-out: Diameter of inhibition zone; procedure, shortened: as §1
# Bacillus cereus [3] = test: Bactericidal activity against Bacillus cereus NCIB 3329 at 50 ug/ml by liquid culture assay; format: functional, organism-based
# Procedure, shortened: (§2)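 Wells hold brain heart infusion (200 µl) plus 50 µl inoculum at 10³–10⁵ cfu/ml, with dicranin added as the sodium salt in water (10–200 μg/ml tested). Cultures are incubated at the strain's optimal growth temperature. Duplicate 100 µl samples are taken at 0, 2, 4, 6, 8 and 24 h, diluted in tryptone salt to 10–500 bacteria/plate, plated on plate count agar, and colonies counted after 24 h.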
# Enterococcus faecalis [4] = test: Antibacterial activity against Streptococcus faecalis NCIB 775 after 24 hrs by disk diffusion assay; format: functional, organism-based; procedure, shortened: as §1
# Bacillus cereus [5] = test: Bactericidal activity against Bacillus cereus NCIB 3329 at 100 ug/ml upto 4 hrs by liquid culture assay; format: functional, organism-based; procedure, shortened: as §2
# Staphylococcus aureus [6] = test: Antibacterial activity against Staphylococcus aureus T-AQ 49/YF29 at 100 ug/disk after 24 hrs by disk diffusion assay; format: functional; conditions: read-out: Diameter of inhibition zone; procedure, shortened: as §1
# [7] = test system: Geobacillus stearothermophilus; test: Antibacterial activity against Bacillus stearothermophilus NCA 1518 after 24 hrs by disk diffusion assay; format: functional, organism-based; procedure, shortened: as §1
# Bacillus subtilis [8] = test: Antibacterial activity against Bacillus subtilis NCIB 3610 at 125 ug/disk after 24 hrs by disk diffusion assay; format: functional; conditions: read-out: Diameter of inhibition zone; procedure, shortened: as §1
# Bacillus cereus [9] = test: Antibacterial activity against Bacillus cereus NCIB 3329 at 250 ug/disk after 24 hrs by disk diffusion assay; format: functional; conditions: read-out: Diameter of inhibition zone; procedure, shortened: as §1
# Bacillus cereus [10] = test: Antibacterial activity against Bacillus cereus NCIB 3329 at 500 ug/disk after 24 hrs by disk diffusion assay; format: functional; conditions: read-out: Diameter of inhibition zone; procedure, shortened: as §1
# Pseudomonas aeruginosa = test: Antibacterial activity against Pseudomonas aeruginosa ATCC 10145 at 1 mg/disk after 24 hrs by disk diffusion assay; format: functional, organism-based; procedure, shortened: as §1
# [11] = test system: Geobacillus stearothermophilus; test: Bacteriostatic activity against Bacillus stearothermophilus NCA 1518 at 50 to 150 ug/ml after 4 hrs by liquid culture assay; format: functional, organism-based; procedure, shortened: as §2
# Enterococcus faecalis [12] = test: Antibacterial activity against Streptococcus faecalis NCIB 775 at 25 ug/disk after 24 hrs by disk diffusion assay; format: functional; conditions: read-out: Diameter of inhibition zone
# Procedure, shortened: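 Test material loaded onto 6 mm sterile filter-paper discs. Each disc sits at the centre of a plate of 15 ml plate count agar overlaid with 3 ml soft nutrient agar (nutrient broth + 0.7% agar) carrying 1% of a 16–18 h culture. Activity is read as the diameter of the no-growth zone around the disc.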
# [13] = test system: Geobacillus stearothermophilus; test: Antibacterial activity against Bacillus stearothermophilus NCA 1518 at 25 ug/disk after 24 hrs by disk diffusion assay; format: functional; conditions: read-out: Diameter of inhibition zone; procedure, shortened: as §1
# Staphylococcus aureus [14] = test: Antibacterial activity against Staphylococcus aureus T-AQ 49/YF29 at 1000 ug/disk after 24 hrs by disk diffusion assay; format: functional; conditions: read-out: Diameter of inhibition zone; procedure, shortened: as §1
# Escherichia coli = test: Antibacterial activity against Escherichia coli B74-1 at 1 mg/disk after 24 hrs by disk diffusion assay; format: functional, organism-based; procedure, shortened: as §1
# Staphylococcus aureus [15] = test: Antibacterial activity against Staphylococcus aureus T-AQ 49/YF29 at 75 ug/disk after 24 hrs by disk diffusion assay; format: functional; conditions: read-out: Diameter of inhibition zone; procedure, shortened: as §1
# Staphylococcus aureus [16] = test: Antibacterial activity against Staphylococcus aureus T-AQ 49/YF29 at 10 ug/disk after 24 hrs by disk diffusion assay; format: functional; conditions: read-out: Diameter of inhibition zone; procedure, shortened: as §1
# [17] = test system: Geobacillus stearothermophilus; test: Antibacterial activity against Bacillus stearothermophilus NCA 1518 at 1000 ug/disk after 24 hrs by disk diffusion assay; format: functional; conditions: read-out: Diameter of inhibition zone; procedure, shortened: as §1
# Bacillus cereus [18] = test: Antibacterial activity against Bacillus cereus NCIB 3329 at 25 ug/disk after 24 hrs by disk diffusion assay; format: functional; conditions: read-out: Diameter of inhibition zone; procedure, shortened: as §1
# Bacillus subtilis [19] = test: Antibacterial activity against Bacillus subtilis NCIB 3610 at 25 ug/disk after 24 hrs by disk diffusion assay; format: functional; conditions: read-out: Diameter of inhibition zone; procedure, shortened: as §1
# [20] = test system: Geobacillus stearothermophilus; test: Antibacterial activity against Bacillus stearothermophilus NCA 1518 at 75 ug/disk after 24 hrs by disk diffusion assay; format: functional; conditions: read-out: Diameter of inhibition zone; procedure, shortened: as §1
# [21] = test system: Geobacillus stearothermophilus; test: Antibacterial activity against Bacillus stearothermophilus NCA 1518 at 250 ug/disk after 24 hrs by disk diffusion assay; format: functional; conditions: read-out: Diameter of inhibition zone; procedure, shortened: as §1
# Bacillus subtilis [22] = test: Antibacterial activity against Bacillus subtilis NCIB 3610 at 100 ug/disk after 24 hrs by disk diffusion assay; format: functional; conditions: read-out: Diameter of inhibition zone; procedure, shortened: as §1
# Bacillus cereus [23] = test: Antibacterial activity against Bacillus cereus NCIB 3329 at 100 ug/disk after 24 hrs by disk diffusion assay; format: functional; conditions: read-out: Diameter of inhibition zone; procedure, shortened: as §1
# Bacillus subtilis [24] = test: Antibacterial activity against Bacillus subtilis NCIB 3610 at 500 ug/disk after 24 hrs by disk diffusion assay; format: functional; conditions: read-out: Diameter of inhibition zone; procedure, shortened: as §1
# Salmonella typhimurium = test: Antibacterial activity against Salmonella Typhimurium NCIB 10248 at 1 mg/disk after 24 hrs by disk diffusion assay; format: functional, organism-based; conditions: Salmonella enterica subsp. enterica serovar Typhimurium; procedure, shortened: as §1
structure (smiles),measurement,setting,value
CC/C=C\C/C=C\C/C=C\CC#CCCCCC(=O)O [DICRANIN],zone of inhibition at 50 µg/disc,Bacillus subtilis [1],11 mm
same,zone of inhibition at 125 µg/disc,Bacillus cereus [2],16 mm
same,Activity,Bacillus cereus [3],Active
same,Activity,Enterococcus faecalis [4],Active
same,Activity,Bacillus cereus [5],Active
same,zone of inhibition at 100 µg/disc,Staphylococcus aureus [6],16 mm
same,Activity,[7],Active
same,zone of inhibition at 125 µg/disc,Bacillus subtilis [8],14 mm
same,zone of inhibition at 250 µg/disc,Bacillus cereus [9],19 mm
same,zone of inhibition at 500 µg/disc,Bacillus cereus [10],22 mm
same,Activity,Pseudomonas aeruginosa,inactive
same,Activity,[11],Active
same,zone of inhibition at 25 µg/disc,Enterococcus faecalis [12],10 mm
same,zone of inhibition at 25 µg/disc,[13],9 mm
same,zone of inhibition at 1000 µg/disc,Staphylococcus aureus [14],23 mm
same,Activity,Escherichia coli,inactive
same,zone of inhibition at 75 µg/disc,Staphylococcus aureus [15],12 mm
same,zone of inhibition at 10 µg/disc,Staphylococcus aureus [16],0 mm
same,zone of inhibition at 1000 µg/disc,[17],35 mm
same,zone of inhibition at 25 µg/disc,Bacillus cereus [18],9 mm
same,zone of inhibition at 25 µg/disc,Bacillus subtilis [19],8 mm
same,zone of inhibition at 75 µg/disc,[20],14 mm
same,zone of inhibition at 250 µg/disc,[21],26 mm
same,zone of inhibition at 100 µg/disc,Bacillus subtilis [22],13 mm
same,zone of inhibition at 100 µg/disc,Bacillus cereus [23],15 mm
same,zone of inhibition at 500 µg/disc,Bacillus subtilis [24],19 mm
same,Activity,Salmonella typhimurium,inactive
